From ChEMBL document CHEMBL1144710, “epigenetic multiple ligands: mixed histone/protein methyltransferase, acetyltransferase, and class III deacetylase (sirtuin) inhibitors” (J Med Chem, 2008)
Active and inactive are the calls of the source. Unless noted, the calls are words filed in the database; no cut-off is given here.

Tests used:
U-937 [1] = experiment: Cell cycle arrest in human U937 cells assessed as accumulation at S phase at 25 uM after 30 hrs; assay type: functional, cell-based
Procedure, shortened: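 U937 cells in RPMI with 10% fetal calf serum, HEPES and glutamine, kept at 200000 cells/mL; treated at 25 µM for 30 h, then the distribution across cell cycle phases was analysed.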

U-937 [2] = experiment: Induction of granulocytic differentiation in human U937 cells assessed as CD11c expression at 5 uM after 30 hrs; assay type: functional
Procedure, shortened: (§1)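 U937 cells treated for 30 h, then stained with PE-conjugated CD11c (PE mouse IgG1 as control) for 30 min at 4 °C in the dark and resuspended in PBS with PI (0.25 µg/mL). Read-out is percent CD11c-positive/PI-negative cells, with dead PI-positive cells excluded. Coloured compounds limited the top dose to 5 µM or lower.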

U-937 [3] = experiment: Induction of granulocytic differentiation in human U937 cells assessed as CD11c expression at 0.5 uM after 30 hrs; assay type: functional; procedure, shortened: as §1
RmtA = RmtA (Emericella nidulans, UniProt Q5VLE3); experiment: Inhibition of Aspergillus nidulans RmtA
Procedure, shortened: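 Enzyme was GST-RmtA fusion expressed in E. coli BL21 and glutathione-affinity purified (500 ng), preincubated with compound for 15 min at room temperature. Then 20 µg chicken erythrocyte core histones and 0.55 µCi [3H]AdoMet were added, 30 min at 30 °C. Stopped with 25% TCA, filtered, counted by liquid scintillation.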

[4] = target: Protein arginine N-methyltransferase 1 (Homo sapiens) (UniProt Q99873); experiment: Inhibition of human recombinant PRMT1 assessed as histone H4 methylation at 50 uM
[5] = target: Protein arginine N-methyltransferase 1 (Homo sapiens) (UniProt Q99873); experiment: Inhibition of human recombinant PRMT1 assessed as nuclear ribonucleoprotein Npl3p methylation at 100 uM
Procedure, shortened: (§2)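 Recombinant enzymes (0.2 µg) with substrate (0.5 µg: Npl3p for PRMT1, PABP1 for CARM1, histone H3 for SET7), 0.5 µM [3H]AdoMet and 100 µM compound in PBS pH 7.4 with 3.3% v/v DMSO, 90 min at 30 °C. Products separated by 10% SDS-PAGE, transferred to PVDF, detected by fluorography on film overnight.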

[6] = target: T1, Histone-lysine N-methyltransferase SETD7 (Homo sapiens) (UniProt Q8WTS6); experiment: Inhibition of human recombinant SET7 assessed as histone H3 protein methylation at 100 uM; procedure, shortened: as §2
T1 sequence (whole entry): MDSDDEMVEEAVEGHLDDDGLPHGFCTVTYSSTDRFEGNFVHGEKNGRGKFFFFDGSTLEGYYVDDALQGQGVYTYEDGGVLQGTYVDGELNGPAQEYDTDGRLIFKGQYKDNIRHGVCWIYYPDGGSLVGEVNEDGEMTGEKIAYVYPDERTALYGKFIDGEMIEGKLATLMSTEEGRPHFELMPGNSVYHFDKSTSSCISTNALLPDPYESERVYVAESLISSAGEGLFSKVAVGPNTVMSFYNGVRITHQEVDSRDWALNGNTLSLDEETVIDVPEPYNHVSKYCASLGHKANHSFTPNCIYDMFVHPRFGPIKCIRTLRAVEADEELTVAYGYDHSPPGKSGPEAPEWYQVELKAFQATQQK

U-937 [7] = experiment: Inhibition of histone H4R3 methylation in human U937 cells at 50 uM after 24 hrs; assay type: functional, cell-based
Procedure, shortened: (§3)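 U937 cells treated at 50 µM for 24 h. Histones extracted with Triton buffer, then 0.2 M HCl overnight at 4 °C. 3–10 µg run on 15% SDS-PAGE and immunoblotted with anti-monomethyl-H3K4, monomethyl-H4R3 or dimethyl-H3R17 (1:500, overnight 4 °C), ECL detection. Loading controls: total H4 (H3K4), Ponceau Red (Arg marks).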

U-937 [8] = experiment: Inhibition of histone H3R17 methylation in human U937 cells at 50 uM after 24 hrs; assay type: functional, cell-based; procedure, shortened: as §3
U-937 [9] = experiment: Inhibition of human p300/CBP in U937 cells at 50 uM assessed as histone H3 acetylation; assay type: cell-based
Procedure, shortened: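 Source was U937 nuclear extract (10 µg per assay) as p300/CBP HAT, with histone H3 substrate and compound at 50 µM or DMSO control for 90 min. Acetyl-H3 detected by indirect ELISA, quantified against acetylated H3 peptide standard curves, […].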

[10] = target: T2, NAD-dependent protein deacetylase sirtuin-1 (Homo sapiens) (UniProt Q96EB6); experiment: Inhibition of human SIRT1 at 25 uM
T2 sequence (whole entry): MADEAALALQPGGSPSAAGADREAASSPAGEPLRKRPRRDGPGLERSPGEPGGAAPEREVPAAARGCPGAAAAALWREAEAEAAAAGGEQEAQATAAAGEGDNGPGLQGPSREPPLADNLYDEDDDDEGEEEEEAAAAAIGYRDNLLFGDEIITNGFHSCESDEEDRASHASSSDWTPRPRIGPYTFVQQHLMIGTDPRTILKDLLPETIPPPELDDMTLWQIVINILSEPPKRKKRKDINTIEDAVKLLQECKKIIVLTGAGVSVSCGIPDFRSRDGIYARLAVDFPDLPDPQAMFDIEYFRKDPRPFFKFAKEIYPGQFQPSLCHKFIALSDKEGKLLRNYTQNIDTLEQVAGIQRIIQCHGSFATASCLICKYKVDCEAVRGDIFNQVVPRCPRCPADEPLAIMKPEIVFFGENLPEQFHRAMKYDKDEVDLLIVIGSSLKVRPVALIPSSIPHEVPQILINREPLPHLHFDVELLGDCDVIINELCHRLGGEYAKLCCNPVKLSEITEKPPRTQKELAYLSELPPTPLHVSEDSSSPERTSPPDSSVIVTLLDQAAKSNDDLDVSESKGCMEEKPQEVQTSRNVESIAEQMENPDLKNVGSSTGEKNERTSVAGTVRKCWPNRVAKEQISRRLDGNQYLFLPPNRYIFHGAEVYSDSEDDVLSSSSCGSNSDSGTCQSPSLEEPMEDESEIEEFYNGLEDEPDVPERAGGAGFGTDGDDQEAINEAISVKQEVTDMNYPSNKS
Procedure, shortened: (§4)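 Fluorescent two-stage assay. SIRT1 (1 U/well) or SIRT2 (5 U/well) with Fluor de Lys-SIRT1/2 substrate, NAD+ and compound at 25 µM, 37 °C for 2 h. Developer II containing nicotinamide then stopped the reaction and generated signal, read at ex 360/em 460 nm.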

[11] = target: T3, NAD-dependent protein deacetylase sirtuin-2 (Homo sapiens) (UniProt Q8IXJ6); experiment: Inhibition of human SIRT2 at 25 uM; procedure, shortened: as §4
T3 sequence (whole entry): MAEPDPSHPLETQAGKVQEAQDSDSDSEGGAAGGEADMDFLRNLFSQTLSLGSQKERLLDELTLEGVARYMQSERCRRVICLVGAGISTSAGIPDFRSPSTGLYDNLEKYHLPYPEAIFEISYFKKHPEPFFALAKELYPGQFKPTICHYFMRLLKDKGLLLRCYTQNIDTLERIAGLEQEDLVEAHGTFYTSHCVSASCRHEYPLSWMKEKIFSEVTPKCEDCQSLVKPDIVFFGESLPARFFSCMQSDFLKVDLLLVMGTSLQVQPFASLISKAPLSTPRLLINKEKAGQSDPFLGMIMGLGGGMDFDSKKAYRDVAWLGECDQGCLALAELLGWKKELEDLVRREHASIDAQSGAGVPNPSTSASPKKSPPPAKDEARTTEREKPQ

Sequence of Protein arginine N-methyltransferase 1 (Homo sapiens) (Q99873 whole entry, looked up): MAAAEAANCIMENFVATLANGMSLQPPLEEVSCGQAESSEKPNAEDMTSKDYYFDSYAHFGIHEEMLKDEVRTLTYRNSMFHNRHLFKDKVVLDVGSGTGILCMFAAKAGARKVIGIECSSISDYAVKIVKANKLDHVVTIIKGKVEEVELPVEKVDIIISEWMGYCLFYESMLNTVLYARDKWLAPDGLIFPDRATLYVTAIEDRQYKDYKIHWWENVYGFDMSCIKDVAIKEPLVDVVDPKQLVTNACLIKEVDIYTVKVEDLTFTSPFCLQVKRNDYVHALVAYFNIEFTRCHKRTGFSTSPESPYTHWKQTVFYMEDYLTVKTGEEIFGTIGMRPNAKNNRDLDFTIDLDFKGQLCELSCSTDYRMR
Sequence of RmtA (Q5VLE3 whole entry, the tested form may be a part): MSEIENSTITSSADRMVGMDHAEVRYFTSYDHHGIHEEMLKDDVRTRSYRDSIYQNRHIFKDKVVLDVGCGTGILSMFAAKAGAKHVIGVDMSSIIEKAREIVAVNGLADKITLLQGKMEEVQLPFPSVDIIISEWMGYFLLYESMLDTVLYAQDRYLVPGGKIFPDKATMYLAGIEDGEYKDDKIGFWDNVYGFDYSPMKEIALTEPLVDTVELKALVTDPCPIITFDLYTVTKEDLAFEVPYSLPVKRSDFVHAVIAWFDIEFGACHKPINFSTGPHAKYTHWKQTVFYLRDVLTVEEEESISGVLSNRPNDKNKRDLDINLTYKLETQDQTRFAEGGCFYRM

- IC50 (RmtA): 29 µM
- inhibition [4]: 91%
- Activity [5]: Active
- Activity [6]: Active
- inhibition [10]: 62%
- inhibition [11]: 67%
SMILES: O=C1/C(=C/c2cc(Br)c(O)c(Br)c2)COC/C1=C\c1cc(Br)c(O)c(Br)c1
- Activity (U-937 [1]): Active
- Activity (U-937 [2]): 96.1%
- Activity (U-937 [3]): 59%
- Activity (U-937 [7]): Active
- Activity (U-937 [8]): Active
- inhibition (U-937 [9]): 61%
